# Source: ChEMBL document CHEMBL2016480, “Structure-based ligand design of novel bacterial RNA polymerase inhibitors” (ACS Med Chem Lett, 2011)
# System: Staphylococcus aureus
# Assay: Antibacterial activity against Staphylococcus aureus SH1000 expressing rsbU gene in the presence of polymyxin B nonapeptide
# Format: functional
# Outline: (§1)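 MICs by standard susceptibility testing per British Society for Antimicrobial Chemotherapy guidelines, run in triplicate. For the PMBN lines, tests were repeated with polymyxin B nonapeptide added as an outer-membrane permeabilizer.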
row,SMILES,MIC [mg/L]
1,NS(=O)(=O)c1ccc(C(=O)Nc2ccc(OCc3ccccn3)nc2)cc1,> 256
2,CCCC/C(C)=C/C=C(\C)C(=O)c1c(O)cc(CCC/C=C/NC(=O)OC)oc1=O [DESMETHYL MYXOPYRONIN B],> 256
3,NC(=O)c1ccc(C(=O)Nc2ccc(-n3cncn3)nc2)cc1,> 256
4,NS(=O)(=O)c1ccc(C(=O)Nc2ccc(-c3ccco3)nc2)cc1,> 256
5,N#Cc1ccc(C(=O)Nc2ccc(-n3ccnc3)nc2)cc1,> 256
6,O=C(Nc1ccc(-n2cncn2)nc1)c1ccc(C(F)(F)F)cc1,> 256
7,NS(=O)(=O)c1ccc(C(=O)Nc2ccc(N3CCOCC3)nc2)cc1,> 256
8,CS(=O)(=O)c1ccc(C(=O)Nc2ccc(-n3cncn3)nc2)cc1,> 256
9,NS(=O)(=O)c1ccc(C(=O)Nc2ccc(-n3cncn3)nc2)cc1,> 256
10,N#Cc1ccc(C(=O)Nc2cnc3ccccc3c2)cc1,> 256
11,O=C(Nc1ccc(-n2cncn2)nc1)c1ccccc1,> 256

# System: Saccharomyces cerevisiae
# Assay: Inhibition of yeast RNA polymerase 2 at 100 uM
# Outline: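 Selectivity assay against yeast RNA polymerase II. Activity was reported as percentage inhibition at 100 μM compound.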
row,SMILES,inhibition [%]
1,NC(=O)c1ccc(C(=O)Nc2ccc(-n3cncn3)nc2)cc1,5.2
2,N#Cc1ccc(C(=O)Nc2ccc(-n3ccnc3)nc2)cc1,17.6
3,NS(=O)(=O)c1ccc(C(=O)Nc2ccc(-n3cncn3)nc2)cc1,9.3

# System: Escherichia coli
# Assay: Antibacterial activity against kanamycin-resistant,acrAB::Tn903 deficient Escherichia coli SM1411 expressing lacI3, lacZ118, proB, trp, nalA, rpsL
# Format: functional
row,SMILES,MIC [mg/L]
1,NS(=O)(=O)c1ccc(C(=O)Nc2ccc(OCc3ccccn3)nc2)cc1,> 256
2,CCCC/C(C)=C/C=C(\C)C(=O)c1c(O)cc(CCC/C=C/NC(=O)OC)oc1=O [DESMETHYL MYXOPYRONIN B],> 256
3,NC(=O)c1ccc(C(=O)Nc2ccc(-n3cncn3)nc2)cc1,> 256
4,NS(=O)(=O)c1ccc(C(=O)Nc2ccc(-c3ccco3)nc2)cc1,> 256
5,N#Cc1ccc(C(=O)Nc2ccc(-n3ccnc3)nc2)cc1,> 256
6,O=C(Nc1ccc(-n2cncn2)nc1)c1ccc(C(F)(F)F)cc1,> 256
7,NS(=O)(=O)c1ccc(C(=O)Nc2ccc(N3CCOCC3)nc2)cc1,> 256
8,CS(=O)(=O)c1ccc(C(=O)Nc2ccc(-n3cncn3)nc2)cc1,> 256
9,NS(=O)(=O)c1ccc(C(=O)Nc2ccc(-n3cncn3)nc2)cc1,> 256
10,N#Cc1ccc(C(=O)Nc2cnc3ccccc3c2)cc1,> 256
11,O=C(Nc1ccc(-n2cncn2)nc1)c1ccccc1,> 256

# System: not listed separately
# Assay: Inhibition of chymotrypsin at 100 uM
# Outline: (§2)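 Counter-screens for promiscuous inhibition using malate dehydrogenase and chymotrypsin enzyme assays. Activity was reported as percentage inhibition at 100 μM compound.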
row,SMILES,inhibition [%]
1,NC(=O)c1ccc(C(=O)Nc2ccc(-n3cncn3)nc2)cc1,1.5
2,N#Cc1ccc(C(=O)Nc2ccc(-n3ccnc3)nc2)cc1,1.8
3,NS(=O)(=O)c1ccc(C(=O)Nc2ccc(-n3cncn3)nc2)cc1,0.6

# System: not listed separately
# Assay: Inhibition of malate dehydrogenase at 100 uM
# Outline: as §2
row,SMILES,inhibition [%]
1,NC(=O)c1ccc(C(=O)Nc2ccc(-n3cncn3)nc2)cc1,0
2,N#Cc1ccc(C(=O)Nc2ccc(-n3ccnc3)nc2)cc1,0.6
3,NS(=O)(=O)c1ccc(C(=O)Nc2ccc(-n3cncn3)nc2)cc1,1.4

# System: Staphylococcus aureus
# Assay: Antibacterial activity against Staphylococcus aureus
# Format: functional
row,SMILES,MIC [mg/L]
1,CCCC/C(C)=C/C=C(\C)C(=O)c1c(O)cc(CCC/C=C/NC(=O)OC)oc1=O [DESMETHYL MYXOPYRONIN B],4

# Target: not listed separately
# Assay: Inhibition of DNA dependent RNA polymerase
row,SMILES,IC50 [µM]
1,CCCC/C(C)=C/C=C(\C)C(=O)c1c(O)cc(CCC/C=C/NC(=O)OC)oc1=O [DESMETHYL MYXOPYRONIN B],0.34

# System: Escherichia coli
# Assay: Antibacterial activity against Escherichia coli 1411 expressing lacI3, lacZ118, proB, trp, nalA, rpsL
# Format: functional
# Outline: as §1
row,SMILES,MIC [mg/L]
1,NS(=O)(=O)c1ccc(C(=O)Nc2ccc(OCc3ccccn3)nc2)cc1,> 256
2,CCCC/C(C)=C/C=C(\C)C(=O)c1c(O)cc(CCC/C=C/NC(=O)OC)oc1=O [DESMETHYL MYXOPYRONIN B],> 256
3,NC(=O)c1ccc(C(=O)Nc2ccc(-n3cncn3)nc2)cc1,> 256
4,NS(=O)(=O)c1ccc(C(=O)Nc2ccc(-c3ccco3)nc2)cc1,> 256
5,N#Cc1ccc(C(=O)Nc2ccc(-n3ccnc3)nc2)cc1,> 256
6,O=C(Nc1ccc(-n2cncn2)nc1)c1ccc(C(F)(F)F)cc1,> 256
7,NS(=O)(=O)c1ccc(C(=O)Nc2ccc(N3CCOCC3)nc2)cc1,> 256
8,CS(=O)(=O)c1ccc(C(=O)Nc2ccc(-n3cncn3)nc2)cc1,> 256
9,NS(=O)(=O)c1ccc(C(=O)Nc2ccc(-n3cncn3)nc2)cc1,> 256
10,N#Cc1ccc(C(=O)Nc2cnc3ccccc3c2)cc1,> 256
11,O=C(Nc1ccc(-n2cncn2)nc1)c1ccccc1,> 256

# System: not listed separately
# Assay: Inhibition of Escherichia coli DNA dependent RNA polymerase after 2 hrs by SYBR Green-based spectrophotometric analysis
# Outline: (§3)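 In vitro transcription assay with E. coli RNA polymerase on a Kool NC-45 RNAP template. Activity was reported as IC50 or as percentage inhibition at 100 μM compound.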
row,SMILES,IC50 [µM]
1,NS(=O)(=O)c1ccc(C(=O)Nc2ccc(OCc3ccccn3)nc2)cc1,151
2,NC(=O)c1ccc(C(=O)Nc2ccc(-n3cncn3)nc2)cc1,9.9
3,N#Cc1ccc(C(=O)Nc2ccc(-n3ccnc3)nc2)cc1,7.2
4,NS(=O)(=O)c1ccc(C(=O)Nc2ccc(-n3cncn3)nc2)cc1,13.7

# System: Staphylococcus aureus
# Assay: Antibacterial activity against Staphylococcus aureus SH1000 expressing rsbU gene
# Format: functional
# Outline: as §1
row,SMILES,MIC [mg/L]
1,NS(=O)(=O)c1ccc(C(=O)Nc2ccc(OCc3ccccn3)nc2)cc1,> 256
2,CCCC/C(C)=C/C=C(\C)C(=O)c1c(O)cc(CCC/C=C/NC(=O)OC)oc1=O [DESMETHYL MYXOPYRONIN B],> 256
3,NC(=O)c1ccc(C(=O)Nc2ccc(-n3cncn3)nc2)cc1,> 256
4,NS(=O)(=O)c1ccc(C(=O)Nc2ccc(-c3ccco3)nc2)cc1,> 256
5,N#Cc1ccc(C(=O)Nc2ccc(-n3ccnc3)nc2)cc1,> 256
6,O=C(Nc1ccc(-n2cncn2)nc1)c1ccc(C(F)(F)F)cc1,> 256
7,NS(=O)(=O)c1ccc(C(=O)Nc2ccc(N3CCOCC3)nc2)cc1,> 256
8,CS(=O)(=O)c1ccc(C(=O)Nc2ccc(-n3cncn3)nc2)cc1,> 256
9,NS(=O)(=O)c1ccc(C(=O)Nc2ccc(-n3cncn3)nc2)cc1,> 256
10,N#Cc1ccc(C(=O)Nc2cnc3ccccc3c2)cc1,> 256
11,O=C(Nc1ccc(-n2cncn2)nc1)c1ccccc1,> 256

# System: Bacillus subtilis
# Assay: Antibacterial activity against Bacillus subtilis 1S34 in the presence of polymyxin B nonapeptide
# Format: functional
# Outline: as §1
row,SMILES,MIC [mg/L]
1,NS(=O)(=O)c1ccc(C(=O)Nc2ccc(OCc3ccccn3)nc2)cc1,> 256
2,CCCC/C(C)=C/C=C(\C)C(=O)c1c(O)cc(CCC/C=C/NC(=O)OC)oc1=O [DESMETHYL MYXOPYRONIN B],> 256
3,NC(=O)c1ccc(C(=O)Nc2ccc(-n3cncn3)nc2)cc1,> 256
4,NS(=O)(=O)c1ccc(C(=O)Nc2ccc(-c3ccco3)nc2)cc1,> 256
5,N#Cc1ccc(C(=O)Nc2ccc(-n3ccnc3)nc2)cc1,> 256
6,O=C(Nc1ccc(-n2cncn2)nc1)c1ccc(C(F)(F)F)cc1,> 256
7,NS(=O)(=O)c1ccc(C(=O)Nc2ccc(N3CCOCC3)nc2)cc1,> 256
8,CS(=O)(=O)c1ccc(C(=O)Nc2ccc(-n3cncn3)nc2)cc1,> 256
9,NS(=O)(=O)c1ccc(C(=O)Nc2ccc(-n3cncn3)nc2)cc1,> 256
10,N#Cc1ccc(C(=O)Nc2cnc3ccccc3c2)cc1,> 256
11,O=C(Nc1ccc(-n2cncn2)nc1)c1ccccc1,> 256

# System: Escherichia coli
# Assay: Antibacterial activity against Escherichia coli 1411 expressing lacI3, lacZ118, proB, trp, nalA, rpsL in the presence of polymyxin B nonapeptide
# Format: functional
# Outline: as §1
row,SMILES,MIC [mg/L]
1,NS(=O)(=O)c1ccc(C(=O)Nc2ccc(OCc3ccccn3)nc2)cc1,> 256
2,CCCC/C(C)=C/C=C(\C)C(=O)c1c(O)cc(CCC/C=C/NC(=O)OC)oc1=O [DESMETHYL MYXOPYRONIN B],> 256
3,NC(=O)c1ccc(C(=O)Nc2ccc(-n3cncn3)nc2)cc1,> 256
4,NS(=O)(=O)c1ccc(C(=O)Nc2ccc(-c3ccco3)nc2)cc1,> 256
5,N#Cc1ccc(C(=O)Nc2ccc(-n3ccnc3)nc2)cc1,> 256
6,O=C(Nc1ccc(-n2cncn2)nc1)c1ccc(C(F)(F)F)cc1,> 256
7,NS(=O)(=O)c1ccc(C(=O)Nc2ccc(N3CCOCC3)nc2)cc1,> 256
8,CS(=O)(=O)c1ccc(C(=O)Nc2ccc(-n3cncn3)nc2)cc1,> 256
9,NS(=O)(=O)c1ccc(C(=O)Nc2ccc(-n3cncn3)nc2)cc1,> 256
10,N#Cc1ccc(C(=O)Nc2cnc3ccccc3c2)cc1,> 256
11,O=C(Nc1ccc(-n2cncn2)nc1)c1ccccc1,> 256

# System: Escherichia coli
# Assay: Antibacterial activity against kanamycin-resistant,acrAB::Tn903 deficient Escherichia coli SM1411 expressing lacI3, lacZ118, proB, trp, nalA, rpsL in the presence of polymyxin B nonapeptide
# Format: functional
row,SMILES,MIC [mg/L]
1,NS(=O)(=O)c1ccc(C(=O)Nc2ccc(OCc3ccccn3)nc2)cc1,> 256
2,CCCC/C(C)=C/C=C(\C)C(=O)c1c(O)cc(CCC/C=C/NC(=O)OC)oc1=O [DESMETHYL MYXOPYRONIN B],> 256
3,NC(=O)c1ccc(C(=O)Nc2ccc(-n3cncn3)nc2)cc1,> 256
4,NS(=O)(=O)c1ccc(C(=O)Nc2ccc(-c3ccco3)nc2)cc1,> 256
5,N#Cc1ccc(C(=O)Nc2ccc(-n3ccnc3)nc2)cc1,> 256
6,O=C(Nc1ccc(-n2cncn2)nc1)c1ccc(C(F)(F)F)cc1,> 256
7,NS(=O)(=O)c1ccc(C(=O)Nc2ccc(N3CCOCC3)nc2)cc1,> 256
8,CS(=O)(=O)c1ccc(C(=O)Nc2ccc(-n3cncn3)nc2)cc1,> 256
9,NS(=O)(=O)c1ccc(C(=O)Nc2ccc(-n3cncn3)nc2)cc1,> 256
10,N#Cc1ccc(C(=O)Nc2cnc3ccccc3c2)cc1,> 256
11,O=C(Nc1ccc(-n2cncn2)nc1)c1ccccc1,> 256

# System: Escherichia coli
# Assay: Inhibition of Escherichia coli DNA dependent RNA polymerase at 100 uM after 2 hrs by SYBR Green-based spectrophotometric analysis
# Outline: as §3
row,SMILES,inhibition [%]
1,NS(=O)(=O)c1ccc(C(=O)Nc2ccc(-c3ccco3)nc2)cc1,12.9
2,O=C(Nc1ccc(-n2cncn2)nc1)c1ccc(C(F)(F)F)cc1,5.9
3,NS(=O)(=O)c1ccc(C(=O)Nc2ccc(N3CCOCC3)nc2)cc1,0
4,CS(=O)(=O)c1ccc(C(=O)Nc2ccc(-n3cncn3)nc2)cc1,0
5,N#Cc1ccc(C(=O)Nc2cnc3ccccc3c2)cc1,0
6,O=C(Nc1ccc(-n2cncn2)nc1)c1ccccc1,0

# System: Bacillus subtilis
# Assay: Antibacterial activity against Bacillus subtilis 1S34
# Format: functional
# Outline: as §1
row,SMILES,MIC [mg/L]
1,NS(=O)(=O)c1ccc(C(=O)Nc2ccc(OCc3ccccn3)nc2)cc1,> 256
2,CCCC/C(C)=C/C=C(\C)C(=O)c1c(O)cc(CCC/C=C/NC(=O)OC)oc1=O [DESMETHYL MYXOPYRONIN B],> 256
3,NC(=O)c1ccc(C(=O)Nc2ccc(-n3cncn3)nc2)cc1,> 256
4,NS(=O)(=O)c1ccc(C(=O)Nc2ccc(-c3ccco3)nc2)cc1,> 256
5,N#Cc1ccc(C(=O)Nc2ccc(-n3ccnc3)nc2)cc1,> 256
6,O=C(Nc1ccc(-n2cncn2)nc1)c1ccc(C(F)(F)F)cc1,> 256
7,NS(=O)(=O)c1ccc(C(=O)Nc2ccc(N3CCOCC3)nc2)cc1,> 256
8,CS(=O)(=O)c1ccc(C(=O)Nc2ccc(-n3cncn3)nc2)cc1,> 256
9,NS(=O)(=O)c1ccc(C(=O)Nc2ccc(-n3cncn3)nc2)cc1,> 256
10,N#Cc1ccc(C(=O)Nc2cnc3ccccc3c2)cc1,> 256
11,O=C(Nc1ccc(-n2cncn2)nc1)c1ccccc1,> 256
